Screens (PubChem BioAssay)
An excerpt weighted towards active compounds, which were near 6.4% of everything screened.
GRIN3A LBD mod – binders of NR3A ligand-binding domain, primary screen, biophysical, differential scanning fluorimetry, uHTS; Glutamate receptor ionotropic, NMDA 3A (GRIN3A) ligand-binding domain; NR3A LBD differential scanning fluorimetry, Tm shift; 0% = protein alone, 100% = glycine-bound protein; Tm shift relative to glycine control, % at 25 µM; 340,000 compounds, 2.5% hits; AID 1259313, 2017;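 active = melting temperature shift of at least 10% of the positive control shift, at one fixed dose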
WT yeast gro inh – growth inhibition of WT strain, primary screen, mitochondrial fusion inhibitor project, WT and mutant strains, chemical genetic; 190,000 compounds, 2.1% hits; mitochondrial fusion phenotypic screen; inhibition, % at 10 µM; in the data active = inhibition above about 58%; tested in S. cerevisiae
EBV gp42 block – Epstein-Barr virus gp42 inhibitors, primary screen, biochemical, uHTS, fluorescence polarization. Fluorescence polarization binding assay, mP read-out. inhibition, % (tested at 21.74 µM). 220,000 compounds, 0.42% hits. AID 1085, 2008; in the data active = inhibition above about 50%
Target sequence (Q1HVG2 whole entry, looked up): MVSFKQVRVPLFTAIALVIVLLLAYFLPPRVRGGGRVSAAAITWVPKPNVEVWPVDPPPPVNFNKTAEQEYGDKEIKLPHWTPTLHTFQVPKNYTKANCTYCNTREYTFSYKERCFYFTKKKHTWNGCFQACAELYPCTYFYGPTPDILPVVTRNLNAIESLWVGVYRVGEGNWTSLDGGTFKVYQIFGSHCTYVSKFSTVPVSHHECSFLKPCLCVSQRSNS
MPTP block – mitochondrial permeability transition pore inhibitors, primary screen, biochemical, isolated mouse mitochondria, absorbance. inhibition, % at 10 µM. AID 602449, 2012. Ca2+ swelling absorbance, 30 min. 360,000 compounds, 1.4% hits;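 active = inhibition of 50% or more, scaled per plate between neutral and stimulator controls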;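 also: 0% = DMSO wells given calcium and 100% = 1 mM EGTA wells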
Tb MetRS inh – T. brucei MetRS inhibitors, primary screen, biochemical, luminescence | methionyl-tRNA synthetase (Trypanosoma brucei brucei) | purified T. brucei MetRS, ATP depletion, Kinase-Glo luminescence | inhibition, % at 11.9 µM | 360,000 compounds, 0.4% hits | AID 624268, 2012;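 active = inhibition above a per-plate cutoff of the control wells' mean inhibition plus 3 SD, cut at about 5.5% in these data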;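 also: 0% = DMSO wells median and 100% = median of wells with control inhibitor compound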
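Test system – parasite MetRS enzyme · Reagent – substrates ATP, L-methionine and bulk Escherichia coli tRNA · Doses – 11.9 µM compound single dose, 0.9% DMSO · Times – 15 min enzyme-compound preincubation, 2 h reaction, 10 min detection, 25 °C · Signal – Kinase-Glo luminescence, ATP depletion format · Controls – DMSO-only wells as low control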
CHOP inh – inhibitors of CHOP promoter induction, primary screen, cell-based, unfolded protein response, luciferase reporter. CHO-K1 CHOP-promoter luciferase, tunicamycin-induced, 15-18 h. inhibition, % at 10 µM. 220,000 compounds, 3.8% hits;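 active = compounds that reduced the stress-induced luciferase reporter signal by more than about 70% of percent inhibition, limit read from the data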;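 also: 0% = tunicamycin plus vehicle and 100% = wells without tunicamycin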
MPTP counter – fluorescence retest of MPTP screen hits in isolated mitochondria, single concentration; shares compounds with MPTP block; membrane potential, Rhodamine 123 fluorescence; inhibition, % at 10 µM; 5,000 compounds, 78% hits; AID 624504, 2012; in the data active = inhibition above about 22%;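 also: 0% = DMSO vehicle and 100% = positive control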
MPTP swell DR – mitochondrial permeability transition pore inhibitors, dose response, biochemical, absorbance, uHTS hits. shares compounds with MPTP block. isolated mitochondria swelling. IC50, µM. 780 compounds, 58% hits; in the data active = IC50 below about 20 µM
MPTP counter DR – fluorescent counter-screen in isolated mitochondria, dose response, counter-screen for MPTP inhibitor project, biochemical, fluorescence, uHTS hits | shares compounds with MPTP block | IC50, µM | isolated mitochondria counterscreen, fluorescence read-out | 780 compounds, 49% hits; in the data active = IC50 below about 80 µM
* = called active by the depositor; i = inactive; / = no result given.

SMILES	GRIN3A LBD mod	WT yeast gro inh	EBV gp42 block	MPTP block	Tb MetRS inh	CHOP inh	MPTP counter	others
COC(=O)c1cc(NC(=O)c2ccc(Cn3cc(Cl)cn3)o2)cc(C(=O)OC)c1	2	3	-20	0	-1	-20	/
O=C1CCCN1CCCNS(=O)(=O)c1cccs1	0	/	/	-1	0	/	/
COc1ccc(C(=O)CSc2nnc(Cn3cnc4ccccc43)o2)cc1	0	1	-1	84*	-1	/	66*
CCn1cc([N+](=O)[O-])c(C(=O)NCc2ccc(Cl)cc2)n1	0	-10	-20	-1	-1	-4	/
Cc1ccc(CNC(=O)c2oc3ccc(S(=O)(=O)N4CCOCC4)cc3c2C)cc1	-32	45	11	0	-1	-4	/
COc1cccc(CCN2CCC(CNS(=O)(=O)c3cc(-c4cc(C)no4)ccc3C)CC2)c1	-3	/	/	79*	0	/	9	MPTP swell DR=6.8*;MPTP counter DR=24*
C[C@H](CO)N1C[C@H](C)[C@@H](CN(C)Cc2ccc(Oc3ccccc3)cc2)Oc2c(NS(=O)(=O)c3cn(C)cn3)cccc2C1=O	-1	/	/	0	-1	/	/
Cc1ccc(NC(=O)c2cc(S(=O)(=O)NCCC3=CCCCC3)ccc2F)cc1F	17*	-7	-3	83*	-1	70	78*
O=C(NNC(=S)Nc1cccc2ccccc12)c1cccc(Br)c1	4	/	-13	68*	2	17	87*
O=C(CSc1nc2ccccc2o1)Nc1nc2c(s1)CCCC2	-2	/	/	84*	-1	/	64*
C/C(CC(C)C)=N/Nc1ccc([N+](=O)[O-])cc1[N+](=O)[O-]	6	/	-12	2	0	56	/
Cc1ccc(OCc2cc(C(=O)N3CCC(Oc4cccnc4)CC3)no2)cc1C	6	/	/	91*	0	/	89*
CC(C)CNC(=O)COc1ccc(Sc2ccc(OCC(=O)NCC(C)C)cc2)cc1	-2	-9	-15	53*	1	38	20	MPTP swell DR=5.4*;MPTP counter DR=>80
CCN1CCN(c2cc(N3CCc4ccccc4C3)c(F)cc2[N+](=O)[O-])CC1	-2	81*	-10	104*	-1	15	-12
CC(=O)Nc1nnc(-c2ccc3c(c2)CCCC3)o1	-1	12	-10	0	0	-6	/
Cc1cc(Nc2cccc(F)c2)nc(-c2ccccc2O)n1	30*	-20	-13	59*	0	51	51*
COc1cc(CNCc2ccc(SC)cc2)cc(OC)c1	1	-2	-23	56*	-1	1	16	MPTP swell DR=11*;MPTP counter DR=18*
CCC(Sc1ncccc1C(=O)Oc1cccc([N+](=O)[O-])c1)C(=O)Nc1ccccc1OC (stereo not drawn)	-9	24	0	1	-2	30	/
Cc1ccc(Cl)cc1NC(=O)c1cc2ccccc2cc1O	30*	/	-14	99*	0	82*	74*
Cc1cc(CNC(=O)c2cc(COc3c(F)cccc3F)on2)nn1C	0	-1	-4	-2	0	30	/
CCCCc1c(-c2ccccc2OC)ncn1Cc1ccc(-c2ccccc2)cc1	/	/	/	78*	-2	/	116*
Fc1ccc(-c2nc(-c3cccs3)[nH]c2-c2ccc(F)cc2)cc1	19*	78*	1	77*	0	74*	74*
O=C(NCCN1CCc2ccccc2C1)Nc1ccc([N+](=O)[O-])cc1	-1	19	-2	94*	0	9	84*
Cc1ccc2c(CNCc3ccco3)cc(=O)oc2c1	2	-8	6	0	1	-2	/
Cc1ccc(C(=O)c2ccccc2C(=O)Nc2ccccc2)cc1	0	/	/	0	0	/	/
SMILES	GRIN3A LBD mod	WT yeast gro inh	EBV gp42 block	MPTP block	Tb MetRS inh	CHOP inh	MPTP counter	others
Cc1ccoc1C(=O)Nc1ccc2ccccc2c1	6	/	/	-1	-1	/	/
CN(c1ccccc1)S(=O)(=O)c1cccc(NC(=O)c2ccc(Cl)c([N+](=O)[O-])c2)c1	4	/	/	95*	3	/	84*
C/C(N)=C(/C#N)C(=O)CSc1nnc(Nc2ccccc2C)s1	-1	-9	-7	-2	-1	-8	/
Cc1[nH]nc(-c2ccc(O)cc2O)c1Oc1ccccc1	32*	-12	1	56*	-1	20	58*
COc1ccc(S(=O)(=O)N2CCN(C(=O)[C@H](Cc3ccccc3)NC(=O)c3ccco3)CC2)cc1	1	/	/	1	0	/	/
COc1ccc(C(=O)N2CCN(c3ccccn3)CC2)cc1[N+](=O)[O-]	-1	12	-1	0	0	-14	/
Oc1ccc(Cl)cc1Sc1cc(Cl)ccc1O	25*	/	/	70*	0	/	68*
O=c1cc(C(F)(F)F)[nH]c2ccc(OC(F)(F)F)cc12	1	/	-5	64*	-1	-14	85*
COc1ccc(N(C(=O)CCl)C(C(=O)NC2CCCCC2)c2cccnc2)cc1 (stereo not drawn)	-4	4	-2	1	0	-1	/
CC1CCN(CCCCOc2ccc(C(C)(C)C)cc2)CC1	-1	/	/	54*	-1	/	7	MPTP swell DR=6.8*;MPTP counter DR=13*
Cc1ccc(NC(=O)c2cc(C(=O)c3cc(Cl)ccc3O)cn(-c3ccc(C)cc3)c2=O)cc1	12*	31	-53	92*	-1	68	85*
CCOC(=O)C1=C(CS(=O)(=O)c2ccccc2)NC(=O)NC1c1ccccc1 (stereo not drawn)	3	-2	-3	0	-1	2	/
Cc1cc(C)c2sc(N(CCCN(C)C)C(=O)c3ccc(S(=O)(=O)N4CCc5ccccc5C4)cc3)nc2c1	/	/	/	72*	0	/	-12
O=C1NC(=S)/C(=C\c2ccc(-c3ccccc3Cl)o2)S1	3	34	60*	91*	0	69	37*
Cc1ccc(C)c(NC(=O)CSc2nc3ccccc3nc2N2CCOCC2)c1	-3	/	/	2	-1	/	/
CCc1ccc(OCC(O)CN2CCN(c3ccccc3)CC2)cc1 (stereo not drawn)	-3	30	-12	0	0	56	/
COc1cc(C(=O)Nc2ccc(Cl)c(C(F)(F)F)c2)cc(OC)c1OC	1	36	15	81*	0	50	77*
